Assay results as given in ChEMBL document CHEMBL1126557, “Novel antiasthmatic agents with dual activities of thromboxane A2 synthetase inhibition and bronchodilation. 2. 4-(3-Pyridyl)-1(2H)-phthalazinones” (J Med Chem, 1993).

Experiments:
Cavia porcellus = species: Cavia porcellus; test: In vitro bronchodilatory activity in guinea pig isolated tracheal strips; type: functional; settings: Trachea
[1] = test system: Thromboxane-A synthase (Oryctolagus cuniculus); test: Tested in vitro against rabbit thromboxane A2 synthetase (TXA2) at 1 uM
[2] = target: T1, Thromboxane-A synthase (Rattus norvegicus) (UniProt P49430); test: Tested ex vivo against TXA2 production in rat serum at 1 hr after peroral dose of 30 mg/kg and anesthetized with ether; type: functional, organism-based; parameters: dose 30 mg/kg
T1 sequence (whole entry): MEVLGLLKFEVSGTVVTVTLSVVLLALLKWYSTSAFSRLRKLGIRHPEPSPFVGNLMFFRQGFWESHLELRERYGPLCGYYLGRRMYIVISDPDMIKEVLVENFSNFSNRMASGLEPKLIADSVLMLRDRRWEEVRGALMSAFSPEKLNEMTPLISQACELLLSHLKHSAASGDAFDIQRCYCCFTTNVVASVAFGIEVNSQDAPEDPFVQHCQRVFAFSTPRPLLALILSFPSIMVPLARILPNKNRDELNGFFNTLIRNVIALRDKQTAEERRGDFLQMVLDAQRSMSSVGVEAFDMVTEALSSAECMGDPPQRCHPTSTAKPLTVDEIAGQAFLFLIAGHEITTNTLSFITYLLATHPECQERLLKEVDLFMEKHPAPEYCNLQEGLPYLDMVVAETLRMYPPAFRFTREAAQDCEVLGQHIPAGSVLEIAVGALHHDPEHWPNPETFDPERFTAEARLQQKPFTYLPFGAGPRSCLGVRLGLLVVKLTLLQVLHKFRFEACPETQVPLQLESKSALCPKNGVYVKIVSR
How it was run: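 Male SD rats (240–260 g), fasted 20 h, dosed orally with compound in 0.5% carboxymethylcellulose or vehicle alone. At 1 h, ether anesthesia and 2 mL cardiac blood taken and clotted at 37 °C for 90 min.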

Structure (SMILES)	IC50 (Cavia porcellus)	inhibition [1]	inhibition [2]
CC(C)NC(=O)CCCn1nc(-c2cccnc2)c2ccccc2c1=O	64.6 µM	89%	
Oc1nnc(-c2cncs2)c2ccccc12	1.2 µM	38%	70%
O=c1c2ccccc2c(-c2cccnc2)nn1CCSC1=NCCS1	10.5 µM		
Oc1nnc(-n2ccnc2)c2ccccc12	8.32 µM		87%
Oc1nnc(-c2cccnc2)c2ccccc12	10.2 µM	26%	78%
O=c1c2ccccc2c(-c2cccnc2)nn1CCCCSc1ncccn1	6.17 µM	96%	
CCn1nc(-c2nccs2)c2ccccc2c1=O	3.16 µM	4%	5%
CCn1nc(-c2cnccn2)c2ccccc2c1=O	11 µM	37%	
CCn1nc(-c2cncnc2)c2ccccc2c1=O	9.55 µM	26%	
CCn1nc(-n2cncn2)c2ccccc2c1=O	15.8 µM	0%	
CC(=O)OCCn1nc(-c2cccnc2)c2ccccc2c1=O	9.77 µM	32%	
O=C(O)CCCn1nc(-c2cccnc2)c2ccccc2c1=O	> 100 µM	73%	
O=c1c2ccccc2c(-c2cccnc2)nn1C1CCCC1	2.75 µM	97%	80%
O=c1c2ccccc2c(-c2cccnc2)nn1CCSc1ncccn1	11 µM	86%	
CCOC(=O)Cn1nc(-c2cccnc2)c2ccccc2c1=O	43.7 µM	28%	0%
CCOC(=O)CCCn1nc(-c2cccnc2)c2ccccc2c1=O	10 µM	95%	
CC(C)n1nc(-c2cccnc2)c2ccccc2c1=O	3.09 µM	87%	82%
O=c1c2ccccc2c(-c2cccnc2)nn1CC1CCCCC1	0.209 µM	98%	
Oc1nnc(-n2cncn2)c2ccccc12	16.6 µM		
O=c1c2ccccc2c(-c2cccnc2)nn1S(=O)(=O)c1ccccc1	14.8 µM	96%	
CCn1nc(-n2ccnc2)c2ccccc2c1=O	5.37 µM	53%	72%
O=c1c2ccccc2c(-c2cccnc2)nn1CCn1cnnn1	24 µM	43%	77%
O=C(c1cccs1)n1nc(-c2cccnc2)c2ccccc2c1=O	12.3 µM	37%	
CCCCCCCCn1nc(-c2cccnc2)c2ccccc2c1=O	21.9 µM	99%	
CC(C)Cn1nc(-c2cncs2)c2ccccc2c1=O	2.4 µM		

The remaining lines, values ahead:

IC50 (Cavia porcellus)	inhibition [1]	inhibition [2]	Structure (SMILES)
26.3 µM	93%		O=c1c2ccccc2c(-c2cccnc2)nn1CCNS(=O)(=O)c1ccccc1
> 100 µM	13%		O=C(O)Cn1nc(-c2cccnc2)c2ccccc2c1=O
3.16 µM	86%	93%	CCCn1nc(-c2cccnc2)c2ccccc2c1=O
21.9 µM	87%		O=C1c2ccccc2C(=O)N1CCn1nc(-c2cccnc2)c2ccccc2c1=O
17 µM	64%		O=C(O)c1ccc(Cn2nc(-c3cccnc3)c3ccccc3c2=O)cc1
5.89 µM	95%		COC(=O)c1ccc(Cn2nc(-c3cccnc3)c3ccccc3c2=O)cc1
9.33 µM	55%		COCCn1nc(-c2cccnc2)c2ccccc2c1=O
40.7 µM	13%		CC(=O)Cn1nc(-c2cccnc2)c2ccccc2c1=O
4.17 µM	95%		O=c1c2ccccc2c(-c2cccnc2)nn1Cc1cccc(Cl)c1
> 100 µM	29%		NCCn1nc(-c2cccnc2)c2ccccc2c1=O
4.57 µM	69%		O=c1c2ccccc2c(-c2cccnc2)nn1CCO
1.38 µM	94%		CC(C)=CCn1nc(-c2cccnc2)c2ccccc2c1=O
